This is an account of results in ChEMBL document CHEMBL3822380, “Simple avarone mimetics as selective agents against multidrug resistant cancer cells” (Eur J Med Chem, 2016).

Converted amounts (≈) assume the structure as drawn. The source made the active and inactive calls. No cut-off for these calls is given here.

The subject of one data set is Bacillus spizizenii. The experiment in a line: Antibacterial activity against Bacillus subtilis ATCC 6633 by broth microdilution method. In kind it is functional. In short, it runs like this:
(§1)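 Broth microdilution per NCCLS. Compounds dissolved in DMSO as 10 mg/mL stock, diluted in Mueller Hinton broth (bacteria) or Sabouraud dextrose broth (fungi). Amikacin served as the positive control for bacteria and nystatin for fungi.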

In the next data set the test system is Staphylococcus aureus. The experiment in a line: Antibacterial activity against Staphylococcus aureus ATCC 6538 by broth microdilution method. In kind it is functional. In short, it runs like this:
as §1

A further data set deals with Kocuria rhizophila. The data set can be described thus: Antibacterial activity against Kocuria rhizophila ATCC 9341 by broth microdilution method. In kind it is functional. The settings on record: DC2201. In short, it runs like this:
as §1

The next data set has as its system Proteus hauseri. The experiment in a line: Antibacterial activity against Proteus hauseri ATCC 13315 by broth microdilution method. In kind it is functional. In short, it runs like this: as §1
Another data set deals with Escherichia coli. The data set can be described thus: Antibacterial activity against Escherichia coli ATCC 25922 by broth microdilution method. In kind it is functional. The essentials:
as §1

The test system of data set [1] is Micrococcus luteus. The data set can be described thus: Antibacterial activity against Micrococcus luteus ATCC 10240 by broth microdilution method. In kind it is functional. The essentials:
as §1

Another data set has as its system Pseudomonas aeruginosa. The data set can be described thus: Antibacterial activity against Pseudomonas aeruginosa ATCC 9027 by broth microdilution method. In kind it is functional. The essentials: as §1
Data set [2] relates to Micrococcus luteus. The data set can be described thus: Antibacterial activity against Micrococcus luteus ATCC 4698 by broth microdilution method. In kind it is functional. The following applies: NCTC 2665. In short, it runs like this:
as §1

Another data set has as its system Salmonella enteritidis. The experiment in a line: Antibacterial activity against Salmonella enterica subsp. enterica serovar Enteritidis ATCC 13076 by broth microdilution method. In kind it is functional. In short, it runs like this:
as §1

The test system of a further data set is Clostridium sporogenes. The data set can be described thus: Antibacterial activity against Clostridium sporogenes ATCC 19404 by broth microdilution method. In kind it is functional. In short, it runs like this:
as §1

The test system of data set [3] is HaCaT. The data set can be described thus: Cytotoxicity against human HaCaT cells after 72 hrs by MTT assay. In kind it is cell-based. The following applies: for IC50: Homo sapiens, HaCaT; for IC30: human, hacat. In short, it runs like this:
(§2)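 Seeding in 96-well plates at 1000 (NCI-H460), 2000 (NCI-H460/R) or 4000 (HaCaT) cells/well, treated after 24 h for 72 h. MTT at 0.4 mg/mL final, 4 h at 37 °C. Formazan dissolved in DMSO, absorbance read at 540 nm. Inhibition % = (1 − A treated/A untreated)×100. IC30 and IC50 obtained by linear regression.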

Data set [4] concerns NCI-H460. The data set can be described thus: Cytotoxicity against human NCI-H460 cells after 72 hrs by MTT assay. In kind it is functional, cell-based. The following applies: NCI-H460, 72 h. In short, it runs like this:
as §2

The next data set concerns Candida albicans. The data set can be described thus: Antifungal activity against Candida albicans ATCC 10231 by broth microdilution method. In kind it is functional. The essentials: as §1
The subject of data set [5] is NCI-H460. The data set can be described thus: Cytotoxicity against multidrug resistant human NCI-H460 cells after 72 hrs by MTT assay. In kind it is functional, cell-based. The following applies: NCI-H460, 72 h. In short, it runs like this:
as §2

For the next data set, the system named is Aspergillus brasiliensis. The data set can be described thus: Antifungal activity against Aspergillus brasiliensis ATCC 16404 by broth microdilution method. In kind it is functional. The essentials:
as §1

The subject of the next data set is Saccharomyces cerevisiae. The experiment in a line: Antifungal activity against Saccharomyces cerevisiae ATCC 9763 by broth microdilution method. In kind it is functional. In short, it runs like this:
as §1

The subject of data set [6] is NCI-H460. The data set can be described thus: Induction of apoptosis in human NCI-H460 cells assessed as dead cells at 25 uM after 72 hrs by annexin-V/propidium iodide staining-based flow cytometric analysis (reference value: 1.2%). In kind it is functional.
Data set [7] deals with NCI-H460. The experiment in a line: Induction of apoptosis in multidrug resistant human NCI-H460 cells assessed as live cells at 25 uM after 72 hrs by annexin-V/propidium iodide staining-based flow cytometric analysis (reference value: 96.4%). In kind it is functional.
The test system of data set [8] is NCI-H460. The experiment in a line: Induction of apoptosis in multidrug resistant human NCI-H460 cells assessed as early apoptotic cells at 25 uM after 72 hrs by annexin-V/propidium iodide staining-based flow cytometric analysis (reference value: 1.1%). In kind it is functional.
Data set [9] concerns HaCaT. The experiment in a line: Induction of apoptosis in human HaCaT cells assessed as early apoptotic cells at 25 uM after 72 hrs by annexin-V/propidium iodide staining-based flow cytometric analysis (reference value: 0.2%). In kind it is cell-based.
Data set [10] relates to NCI-H460. The experiment in a line: Induction of superoxide anion generation in multidrug resistant human NCI-H460 cells at 25 uM after 72 hrs by DHE staining-based flow cytometric analysis relative to control. In kind it is functional, cell-based. The essentials: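 Seeded as for cell death (50,000 or 100,000 cells/well), treated 72 h at 25 µM, with CDDP 5 µM as control. Adherent cells trypsinized and loaded with 1 µM DHE for 30 min at 37 °C in the dark, then washed twice in PBS. Flow cytometry at ex 488/em 585 nm (FL2-H). Mean fluorescence intensity corrected for autofluorescence and compared with untreated control.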

The test system of data set [11] is NCI-H460. The experiment in a line: Induction of apoptosis in human NCI-H460 cells assessed as live cells at 25 uM after 72 hrs by annexin-V/propidium iodide staining-based flow cytometric analysis (reference value: 98.3%). In kind it is functional.
In data set [12] the test system is NCI-H460. The data set can be described thus: Induction of apoptosis in human NCI-H460 cells assessed as early apoptotic cells at 25 uM after 72 hrs by annexin-V/propidium iodide staining-based flow cytometric analysis (reference value: 0.3%). In kind it is functional.
Data set [13] has as its system HaCaT. The experiment in a line: Induction of apoptosis in human HaCaT cells assessed as late apoptotic/necrotic cells at 25 uM after 72 hrs by annexin-V/propidium iodide staining-based flow cytometric analysis (reference value: 0.2%). In kind it is cell-based.
Data set [14] has as its system NCI-H460. The data set can be described thus: Induction of apoptosis in multidrug resistant human NCI-H460 cells assessed as late apoptotic/necrotic cells at 25 uM after 72 hrs by annexin-V/propidium iodide staining-based flow cytometric analysis (reference value: 1%). In kind it is functional.
The nature of data set [15]: Induction of apoptosis in human HaCaT cells assessed as live cells at 25 uM after 72 hrs by annexin-V/propidium iodide staining-based flow cytometric analysis (reference value: 96.8%). In kind it is cell-based. The settings on record: read-out: Activity.
In data set [16] the test system is NCI-H460. The data set can be described thus: Induction of apoptosis in multidrug resistant human NCI-H460 cells assessed as dead cells at 25 uM after 72 hrs by annexin-V/propidium iodide staining-based flow cytometric analysis (reference value: 1.5%). In kind it is functional.
Data set [17] has as its system NCI-H460. The experiment in a line: Induction of apoptosis in human NCI-H460 cells assessed as late apoptotic/necrotic cells at 25 uM after 72 hrs by annexin-V/propidium iodide staining-based flow cytometric analysis (reference value: 0.2%). In kind it is functional.
Data set [18] concerns HaCaT. The data set can be described thus: Induction of apoptosis in human HaCaT cells assessed as dead cells at 25 uM after 72 hrs by annexin-V/propidium iodide staining-based flow cytometric analysis (reference value: 2.8%). In kind it is cell-based.

On to `NCC[C@H](O)C(=O)N[C@@H]1C[C@H](N)[C@@H](O[C@H]2O[C@H](CN)[C@@H](O)[C@H](O)[C@H]2O)[C@H](O)[C@H]1O[C@H]1O[C@H](CO)[C@@H](O)[C@H](N)[C@H]1O` [AMIKACIN], for which the MIC in the data set on Bacillus spizizenii came to 72 µM (≈ 42.2 µg/mL); against Staphylococcus aureus, 19 µM (≈ 11.1 µg/mL); against Kocuria rhizophila, 3 µM (≈ 1.76 µg/mL); against Proteus hauseri, 12 µM (≈ 7.03 µg/mL); against Escherichia coli, 9 µM (≈ 5.27 µg/mL); against Micrococcus luteus [1] it was 14 µM (≈ 8.2 µg/mL). For the same compound, the MIC in the data set on Pseudomonas aeruginosa stood at 85 µM (≈ 49.8 µg/mL); against Micrococcus luteus [2], 3 µM (≈ 1.76 µg/mL); in the data set with Salmonella enteritidis it was 14 µM (≈ 8.2 µg/mL); with Clostridium sporogenes, 26 µM (≈ 15.2 µg/mL).

Consider `CCCCNC1=CC(=O)C=C(C(C)(C)C)C1=O`, for which the MIC against Bacillus spizizenii was determined as 1240 µM (≈ 291 µg/mL); against Staphylococcus aureus it was 9 µM (≈ 2.12 µg/mL); with Candida albicans, 77 µM (≈ 18.1 µg/mL); in the data set with Escherichia coli it was 9 µM (≈ 2.12 µg/mL); against Micrococcus luteus [1] it was 9 µM (≈ 2.12 µg/mL); in the data set with Pseudomonas aeruginosa, 620 µM (≈ 146 µg/mL). Besides, the minimum inhibitory concentration (MIC) in the data set on Aspergillus brasiliensis came out at 620 µM (≈ 146 µg/mL); against Saccharomyces cerevisiae, 154 µM (≈ 36.2 µg/mL); against Micrococcus luteus [2], 154 µM (≈ 36.2 µg/mL); in the data set with Salmonella enteritidis, 620 µM (≈ 146 µg/mL); against Clostridium sporogenes it was 1240 µM (≈ 291 µg/mL). Also, the results for the IC50 with HaCaT [3], with NCI-H460 [4] and with NCI-H460 [5] were 11 µM, 14 µM and 13 µM, respectively. In addition, the IC30 was found to be 7 µM in the data set with HaCaT [3], 4 µM in the data set on NCI-H460 [4] and 4 µM in the data set on NCI-H460 [5].

For NYSTATIN, the MIC is 2700 µM against Candida albicans, 1350 µM against Aspergillus brasiliensis and 1350 µM against Saccharomyces cerevisiae.

In the case of `CCCCCCCCNC1=CC(=O)C(C[C@]2(C)[C@@H](C)CC[C@]3(C)C(C)=CCC[C@@H]23)=CC1=O`, the Activity in the data set on NCI-H460 [6] is recorded as 4.6%; with NCI-H460 [7] it was 96.1%; in the data set on NCI-H460 [8], 0.1%; in the data set with HaCaT [9] it was 0.1%; in the data set with NCI-H460 [11], 95.1%; with NCI-H460 [12], 0%. Further, the Activity was determined as 0.7% with HaCaT [13]; 0.7% with NCI-H460 [14]; 3.1% with NCI-H460 [16]; 0.3% in the data set on NCI-H460 [17]; 5.8% with HaCaT [18]. Further, the IC50 in the data set with HaCaT [3], in the data set on NCI-H460 [4] and in the data set on NCI-H460 [5] was greater than 100 µM throughout. Besides, the IC30 with HaCaT [3], in the data set on NCI-H460 [4] and in the data set on NCI-H460 [5] was greater than 100 µM each time. Moreover, the outcome with NCI-H460 [10] was inactive. Moreover, the viability at 72 h, 25 µM in [15] was determined as 93.4%.
